The record followed here is ChEMBL document CHEMBL3124822, “Discovery of a rapidly metabolized, long-acting β(2) adrenergic receptor agonist with a short onset time incorporating a sulfone group suitable for once-daily dosing” (J Med Chem, 2014).

The target of series [1] is Beta-1 adrenergic receptor (Homo sapiens, UniProt P08588). Description: Agonist activity at human beta1 adrenoceptor transfected in CHO cells assessed as cyclic AMP accumulation after 45 mins by fluorescence polarization assay. It counts as cell-based. (Polarisation of emitted light reports the rotation of a fluorescent probe.)
For series [2], the target named is Beta-2 adrenergic receptor (Homo sapiens, UniProt P07550). Briefly: Agonist activity at human beta2 adrenoceptor transfected in CHO cells assessed as cyclic AMP accumulation after 45 mins by fluorescence polarization assay. The format is functional, cell-based.
Series [3] deals with Beta-3 adrenergic receptor (Homo sapiens, UniProt P13945). Description: Agonist activity at human beta3 adrenoceptor transfected in CHO cells assessed as cyclic AMP accumulation after 45 mins by fluorescence polarization assay. The format is cell-based.
For series [4], the system named is Cavia porcellus. Briefly: Bronchodilatory activity in guinea pig assessed as duration of action of inhibition of histamine-induced bronchoconstriction at EC90 administered via nebulization 2 mins prior to histamine challenge. The format is functional. Summed up:
(§1)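 Conscious guinea pigs, n = 24 per group, given test agonist as a nebulized solution in dimethylacetamide–saline vehicle (2 min nebulization) before histamine (10 mM, nebulized 1.3 min) in a whole-body plethysmograph. PenH recorded for 15 min as index of airway obstruction. Dose expressed as nebulizer concentration; duration taken as time to 50% recovery.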

Series [5] relates to Cavia porcellus. Briefly: Bronchodilatory activity in guinea pig assessed as inhibition of histamine-induced bronchoconstriction administered via nebulization 2 mins prior to histamine challenge. It counts as functional. The gist of the method: as §1
For series [6], the system named is Rattus norvegicus. Description: Toxicity in Sprague-Dawley rat assessed as minimal irritancy in nasal cavity at 703 to 1261 ug/kg/day by 7-day snout-only inhalation assay. It counts as organism-based. To be noted: in vivo, inhaled_or_intranasal. The gist of the method: (§2)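 Sprague–Dawley male rats exposed snout-only to a dry powder formulation of the 4-biphenylsulfonic acid salt for 7 days at 181, 344, 703 and 1261 (μg/kg)/day (measured aerosol 5.1, 9.8, 19.9, 35.7 μg/L). Assessed clinically, with body weight, hematology, biochemistry and respiratory tract evaluation. Plasma exposure measured on day 7 as ng·h/mL.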

The subject of series [7] is Salmonella typhimurium. Briefly: Genotoxicity in Salmonella typhimurium by Ames assay in presence of rat liver metabolic activation system. The following applies: salmonella enterica subsp. enterica serovar typhimurium. It counts as toxicity, organism-based. The gist of the method:
(§3)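 Acetate and 4-biphenylsulfonate salts screened in Ames and mouse lymphoma L5178Y assays, with and without a rat liver metabolic activation system.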
For orientation: The Ames test detects mutagens through reverse mutation in bacteria.

The nature of series [8]: Stability of the compound in solid state. It counts as physicochemical.
The subject of series [9] is Rattus norvegicus. Briefly: Toxicity in Sprague-Dawley rat at 181 to 1261 ug/kg/day by 7-day snout-only inhalation assay. It counts as organism-based. To be noted: in vivo, inhaled_or_intranasal. Summed up:
as §2

For series [10], the system named is L5178Y. Briefly: Genotoxicity against mouse L5178Y cells in presence of rat liver metabolic activation system. It counts as toxicity, cell-based. Summed up: as §3
Series [11] in a line: Stability of the compound in solution state. The format is physicochemical.
Series [12] has as its system Rattus norvegicus. Briefly: Toxicity in Sprague-Dawley rat assessed as hematology at 181 to 1261 ug/kg/day by 7-day snout-only inhalation assay. The format is organism-based. The following applies: in vivo, inhaled_or_intranasal. The gist of the method: as §2
The nature of series [13]: Plasma concentration in Sprague-Dawley rat at 1261 ug/kg/day measured on day 7 by 7-day snout-only inhalation assay. The format is ADME. The following applies: inhaled, 1.261 mg/kg. The gist of the method:
as §2

The subject of series [14] is Rattus norvegicus. Description: Toxicity in Sprague-Dawley rat assessed as body weight change at 181 to 1261 ug/kg/day by 7-day snout-only inhalation assay. It counts as organism-based. To be noted: in vivo, inhaled_or_intranasal. The gist of the method:
as §2

The subject of series [15] is Salmonella typhimurium. Description: Genotoxicity in Salmonella typhimurium by Ames assay. It counts as toxicity, organism-based. To be noted: salmonella enterica subsp. enterica serovar typhimurium. Summed up:
as §3

Series [16] deals with L5178Y. Briefly: Genotoxicity against mouse L5178Y cells. The format is toxicity, cell-based. Summed up: as §3
Series [17] can be described thus: Solubility of the compound in water. The format is physicochemical.
Series [18] has as its system Rattus norvegicus. Briefly: Toxicity in Sprague-Dawley rat assessed as minimal irritancy in laryngeal region at 703 to 1261 ug/kg/day by 7-day snout-only inhalation assay. The format is organism-based. The following applies: in vivo, inhaled_or_intranasal. The gist of the method:
as §2

The nature of series [19]: Oral absorption in Han Wistar rat at 2 mg/kg up to 7 hrs by LC-MS/MS analysis. Details: dose 2 mg/kg. It counts as ADME, organism-based. To be noted: in vivo, read-out: Fa. The gist of the method: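 Rat oral absorption from hepatic portal vein plasma, corrected for systemic circulation levels, after β-glucuronidase treatment of samples (deconjugated HPV model). Expressed as h·ng/mL.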

Sequence of Beta-2 adrenergic receptor (P07550 whole entry): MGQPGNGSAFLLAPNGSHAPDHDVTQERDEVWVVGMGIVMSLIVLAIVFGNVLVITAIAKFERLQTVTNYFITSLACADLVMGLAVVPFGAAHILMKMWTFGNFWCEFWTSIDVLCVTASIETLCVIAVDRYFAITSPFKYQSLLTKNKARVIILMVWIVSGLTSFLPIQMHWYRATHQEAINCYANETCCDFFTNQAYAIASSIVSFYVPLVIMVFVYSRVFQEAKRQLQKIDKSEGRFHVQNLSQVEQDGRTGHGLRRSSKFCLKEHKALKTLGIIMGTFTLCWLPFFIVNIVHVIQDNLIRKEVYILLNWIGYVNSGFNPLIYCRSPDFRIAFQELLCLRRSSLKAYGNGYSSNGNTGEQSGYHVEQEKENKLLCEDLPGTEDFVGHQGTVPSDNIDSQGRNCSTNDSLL
Sequence of Beta-3 adrenergic receptor (P13945 whole entry): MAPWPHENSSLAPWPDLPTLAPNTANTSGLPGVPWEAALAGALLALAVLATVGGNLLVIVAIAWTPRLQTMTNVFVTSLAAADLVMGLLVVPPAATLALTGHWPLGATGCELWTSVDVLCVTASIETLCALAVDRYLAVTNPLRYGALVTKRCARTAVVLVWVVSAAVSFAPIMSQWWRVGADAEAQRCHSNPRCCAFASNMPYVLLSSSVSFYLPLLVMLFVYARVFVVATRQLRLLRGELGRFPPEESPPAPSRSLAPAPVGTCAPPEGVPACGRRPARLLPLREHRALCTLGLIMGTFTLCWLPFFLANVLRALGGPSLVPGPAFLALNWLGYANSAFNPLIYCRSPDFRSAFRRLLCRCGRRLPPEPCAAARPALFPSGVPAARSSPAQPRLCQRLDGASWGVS
Sequence of Beta-1 adrenergic receptor (P08588 whole entry): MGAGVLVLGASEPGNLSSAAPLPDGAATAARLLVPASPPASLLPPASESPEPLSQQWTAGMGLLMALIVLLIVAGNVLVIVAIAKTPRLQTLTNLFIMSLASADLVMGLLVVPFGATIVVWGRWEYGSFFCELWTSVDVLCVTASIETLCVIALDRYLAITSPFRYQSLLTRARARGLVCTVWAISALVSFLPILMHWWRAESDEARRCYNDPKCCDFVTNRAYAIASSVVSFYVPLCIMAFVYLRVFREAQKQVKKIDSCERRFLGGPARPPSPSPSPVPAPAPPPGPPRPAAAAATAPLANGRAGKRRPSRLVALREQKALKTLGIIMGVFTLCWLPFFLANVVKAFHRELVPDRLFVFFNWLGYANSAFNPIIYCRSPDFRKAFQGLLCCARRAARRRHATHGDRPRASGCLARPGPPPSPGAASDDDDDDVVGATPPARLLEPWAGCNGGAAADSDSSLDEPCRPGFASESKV

With `O=S(=O)(c1cccc(CCCCOCCCCCCNC[C@H](O)c2ccc(O)c(CO)c2)c1)C1CC=CC1`, the EC50 in series [1] was 501 nM; in [2], 1 nM; in [3], 398 nM.

As to `CC(=O)O.OCc1cc(C(O)CNCCCCCCOCCCCc2ccccc2)ccc1O` (configuration not stated), the Time in the series on Cavia porcellus [4] is 13 h. For the same compound, in the series on Cavia porcellus [5], the EC90 is 50000 nM.

For the compound `O=S(=O)(O)c1ccc(-c2ccccc2)cc1.O=S(=O)(c1cccc(CCCCOCCCCCCNC[C@H](O)c2ccc(O)c(CO)c2)c1)C1CCCC1`, the Activity entry with Rattus norvegicus [6], in the series on Salmonella typhimurium [7], in the series on Rattus norvegicus [9], in the series with L5178Y [10], in the series on Rattus norvegicus [12] and with Rattus norvegicus [14] was “Non-toxic” each time. The Activity result in the series with Salmonella typhimurium [15], with L5178Y [16] and in the series on Rattus norvegicus [18] was “Non-toxic” each time. Besides, the results for the Stability entry in series [8] and in [11] were “Stable” and “Unstable”, respectively. Also, the AUC in series [13] was determined as 146 ng·h/mL. The compound further came in with a solubility in series [17] of less than 10 µg/mL.

Consider `CS(=O)(=O)c1ccc(CCCCOCCCCCCNC[C@H](O)c2ccc(O)c(CO)c2)cc1`, for which the EC50 was 6310 nM in series [1], 20 nM in [2] and 3980 nM in series [3].

Take `Cc1cc(CCCCOCCCCCCNC[C@H](O)c2ccc(O)c(CO)c2)cc(S(=O)(=O)C2CCCC2)c1`: the EC50 in [1] is 158 nM; in series [2], 0.501 nM; in series [3] it was 316 nM.

Take `O=S(=O)(c1ccc(CCCCOCCCCCCNC[C@H](O)c2ccc(O)c(CO)c2)cc1)C1CCCC1`: the EC50 in [1] is 1000 nM; in series [2] it was 31.6 nM; in series [3], 398 nM.

`O=S(=O)(c1cccc(CCCCOCCCCCCNC[C@H](O)c2ccc(O)c(CO)c2)c1)C1CCCCC1`: the figures for the EC50 in series [1], in series [2] and in [3] were 251 nM, 1.58 nM and 251 nM, respectively.

For `O=S1(=O)CCc2ccc(CCCCOCCCCCCNC[C@H](O)c3ccc(O)c(CO)c3)cc21`, the values for the EC50 in [1], in series [2] and in [3] were 2000 nM, 7.94 nM and 2000 nM, respectively.

As for `O=S1(=O)CCCc2ccc(CCCCOCCCCCCNC[C@H](O)c3ccc(O)c(CO)c3)cc21`, the values for the EC50 in series [1], in series [2] and in [3] were 2000 nM, 39.8 nM and 2510 nM, respectively.

As to `OCc1cc(C(O)CNCCCCCCOCCCCc2ccccc2)ccc1O` (configuration not stated) [SALMETEROL], the AUC at 7 h in [19] was 252 ng·h/mL.

A word on the EC50: it is the concentration giving half of the maximal effect. Usually EC90 stands for the point of the concentration-response curve where the effect stands at 90%. As a reminder, the solubility is how much of the substance goes into solution per volume. A lower solubility goes with little dissolved substance.
